Calls of active or inactive are those of the source. No cut-off for these calls is given here.
Tests used:
[1] = target: Amyloid-beta precursor protein (Homo sapiens) (UniProt P05067); experiment: Inhibition of self-induced amyloid beta (1 to 42) (unknown origin) aggregation at 25 uM after 24 hrs by thioflavin-T based fluorescence assay relative to control
[2] = Metal chelating activity assessed as mole fraction of compound required to show 1:1 stoichiometry for compound-Cu2+ complex at 37.5 uM after 30 mins by UV spectrometry method
In short: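 Molar-ratio method: a methanol solution of compound (final 37.5 µM) titrated with ascending amounts of CuCl2, with absorbance followed at 426 nm by plate reader.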

[3] = Antioxidant activity assessed as trolox equivalents of AAPH radical scavenging activity preincubated for 15 mins followed by AAPH addition and measured every minute for 90 mins by ORAC-FL assay; assay type: functional
[4] = Metal chelating activity of the compound assessed as formation of Al3+-compound complex by measuring red shift in maximum absorption at 37.5 uM after 30 mins by UV-vis absorption spectra analysis (reference value: 359 nanometer)
In short: (§1)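 Metal binding examined by plate-reader absorbance scan using CuCl2, ZnCl2, AlCl3, FeSO4, CuCl and Fe(NO3)3 as metal sources.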

[5] = target: Cholinesterase (Equus caballus) (UniProt P81908); experiment: Reversible inhibition of equine serum BuChE assessed as enzyme activity at 0.1 times IC50 using butyrylthiocholine iodide as substrate by Ellman's method relative to control; set-up: scale not given: the % may be the effect or the level left
In short: (§2)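 Reversibility tested by recovery of equine serum BuChE activity after dilution of inhibitor, with activity monitored over time up to 240 min by the Ellman method (DTNB read at 412 nm). Activity expressed relative to untreated control. Three independent experiments.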

in vitro = conditions: PAMPA, pH 7.4
PC-12 [6] = experiment: Neuroprotective activity against H2O2-induced cell death in rat PC12 cells assessed as cell viability at 1 uM pretreated for 2 hrs followed by H2O2 addition measured after 30 mins by MTT assay (reference value: 49.6%); assay type: functional; conditions: read-out: Activity
[7] = Inhibition of Cu2+-induced amyloid beta (1 to 42 residues) (unknown origin) aggregation assessed as appearance of small bulk aggregates at 25 uM after 24 hrs uranyl acetate staining-based by TEM analysis
In short: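 Aβ1-42 (25 µM) and Cu2+ (25 µM) incubated with compound at 37 °C for 24 h. Aliquots applied to carbon-coated copper/rhodium grids for 2 min at room temperature, washed with water, stained with 1% w/v uranyl acetate, air-dried 15 min, then examined by field-emission TEM.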

[8] = target: Cholinesterase (Equus caballus) (UniProt P81908); experiment: Reversible inhibition of equine serum BuChE assessed as enzyme activity at 0.1 times IC50 using butyrylthiocholine iodide as substrate measured at 120 mins by Ellman's method relative to control; set-up: scale not given: the % may be the effect or the level left; in short: as §2
[9] = Metal chelating activity of the compound assessed as formation of Zn2+-compound complex at 37.5 uM after 30 mins by UV-vis absorption spectra analysis; in short: as §1
[10] = Metal chelating activity of the compound assessed as formation of Cu2+-compound complex by measuring red shift in maximum absorption at 37.5 uM after 30 mins by UV-vis absorption spectra analysis (reference value: 359 nanometer); in short: as §1
PC-12 [11] = experiment: Neuroprotective activity against H2O2-induced cell death in rat PC12 cells assessed as cell viability at 10 uM pretreated for 2 hrs followed by H2O2 addition measured after 30 mins by MTT assay (reference value: 49.6%); assay type: functional; conditions: read-out: Activity
Mus musculus = experiment: Reversal of scopolamine-induced memory cognitive memory impairment in Kunming mouse assessed as change in spontaneous alteration behavior at 7.8 mg/kg, ig pretreated for 30 mins followed by scopolamine challenge and after 30 mins by Y-maze test (reference value: 45.6%); assay type: functional
[12] = Toxicity in Kunming mouse assessed as mortality at 20 to 500 mg/kg measured up to 14 days; assay type: organism-based; conditions: in vivo, 336 h
[13] = Disaggregation of Cu2+-induced preformed fibrils of amyloid beta (1 to 42 residues) (unknown origin) at 25 uM measured after 24 hrs by TEM analysis
In short: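 Aβ1-42 (25 µM) with Cu2+ (25 µM) at 37 °C for 24 h, then compound (25 µM) added for another 24 h. 10 µL aliquots put on carbon-coated copper/rhodium grids for 2 min at room temperature, washed twice with water, stained with 1% w/v uranyl acetate, dried 15 min, then imaged by field-emission TEM.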

[14] = Inhibition of Cu2+-induced amyloid beta (1 to 42 residues) (unknown origin) aggregation at 25 uM after 24 hrs by thioflavin-T based fluorescence assay relative to control
In short: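 Aβ1-42 (25 µM) and Cu2+ (25 µM) incubated at 37 °C for 24 h with or without compound (25 µM). ThT (5 µM in 50 mM glycine-NaOH, pH 8.5) then added; fluorescence read at ex 446/em 490 nm. Inhibition = (1−IFi/IFc)×100 after background subtraction. Three independent experiments.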

[15] = target: T1, Amine oxidase [flavin-containing] B (Homo sapiens, UniProt P27338); experiment: biochemical; assay type: cell-based
T1 sequence (P27338 whole entry): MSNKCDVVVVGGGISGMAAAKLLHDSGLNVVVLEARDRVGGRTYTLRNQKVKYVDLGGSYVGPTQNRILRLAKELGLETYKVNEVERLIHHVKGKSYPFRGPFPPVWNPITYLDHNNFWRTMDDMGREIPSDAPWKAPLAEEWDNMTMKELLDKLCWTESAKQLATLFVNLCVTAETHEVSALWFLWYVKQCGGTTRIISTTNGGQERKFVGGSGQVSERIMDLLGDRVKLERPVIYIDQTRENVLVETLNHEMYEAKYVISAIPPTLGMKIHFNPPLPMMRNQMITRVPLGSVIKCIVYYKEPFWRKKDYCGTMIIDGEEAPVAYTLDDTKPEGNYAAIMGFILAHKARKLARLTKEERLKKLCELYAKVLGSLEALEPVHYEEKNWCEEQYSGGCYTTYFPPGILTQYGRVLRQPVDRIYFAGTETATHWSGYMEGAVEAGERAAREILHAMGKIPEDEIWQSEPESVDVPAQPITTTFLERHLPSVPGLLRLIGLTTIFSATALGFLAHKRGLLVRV

Chain of Cholinesterase (Equus caballus) (P81908 whole entry): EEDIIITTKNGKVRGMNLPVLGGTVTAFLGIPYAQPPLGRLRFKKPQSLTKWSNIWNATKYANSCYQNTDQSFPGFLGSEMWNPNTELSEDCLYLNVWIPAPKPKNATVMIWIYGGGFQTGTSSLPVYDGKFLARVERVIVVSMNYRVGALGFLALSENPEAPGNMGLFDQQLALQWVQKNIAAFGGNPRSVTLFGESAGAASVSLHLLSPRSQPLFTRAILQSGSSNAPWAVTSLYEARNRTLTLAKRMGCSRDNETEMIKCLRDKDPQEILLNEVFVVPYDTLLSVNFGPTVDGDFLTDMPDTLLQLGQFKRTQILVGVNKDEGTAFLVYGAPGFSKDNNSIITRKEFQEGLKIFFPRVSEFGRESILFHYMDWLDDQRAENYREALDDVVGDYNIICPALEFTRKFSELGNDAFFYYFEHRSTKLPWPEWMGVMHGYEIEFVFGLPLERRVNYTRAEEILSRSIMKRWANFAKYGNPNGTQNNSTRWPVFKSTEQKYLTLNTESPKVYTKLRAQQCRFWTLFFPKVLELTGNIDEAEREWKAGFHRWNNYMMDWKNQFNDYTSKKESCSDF
Chain of Amyloid-beta precursor protein (Homo sapiens) (P05067 whole entry): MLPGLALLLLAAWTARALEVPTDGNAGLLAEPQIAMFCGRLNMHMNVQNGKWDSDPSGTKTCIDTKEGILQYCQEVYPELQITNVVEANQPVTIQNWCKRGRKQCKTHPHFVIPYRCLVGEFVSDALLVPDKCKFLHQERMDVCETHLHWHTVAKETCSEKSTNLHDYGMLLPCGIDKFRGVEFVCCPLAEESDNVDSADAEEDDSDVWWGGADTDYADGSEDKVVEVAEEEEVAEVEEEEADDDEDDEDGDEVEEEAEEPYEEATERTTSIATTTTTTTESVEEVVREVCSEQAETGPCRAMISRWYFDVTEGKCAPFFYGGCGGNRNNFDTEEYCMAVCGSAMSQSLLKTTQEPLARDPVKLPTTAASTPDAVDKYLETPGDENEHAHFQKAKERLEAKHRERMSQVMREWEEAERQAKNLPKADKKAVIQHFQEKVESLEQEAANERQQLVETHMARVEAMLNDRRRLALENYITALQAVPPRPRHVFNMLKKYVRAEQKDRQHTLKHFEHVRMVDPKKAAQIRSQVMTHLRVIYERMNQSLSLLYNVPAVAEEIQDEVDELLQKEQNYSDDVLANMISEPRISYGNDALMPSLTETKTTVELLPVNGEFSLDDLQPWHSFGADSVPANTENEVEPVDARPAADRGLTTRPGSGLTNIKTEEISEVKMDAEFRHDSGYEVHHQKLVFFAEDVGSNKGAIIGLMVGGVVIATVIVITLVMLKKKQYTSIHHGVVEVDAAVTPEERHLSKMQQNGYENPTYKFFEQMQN

## CCN(C)C(=O)Oc1cccc(/C=C/C(=O)c2ccccc2O)c1
[1]
  inhibition: 63.9%
[2]
  Activity: 0.97 molar ratio
[3]
  Activity: 1.3 µMequiv/µM
[4]
  Activity: 428 nm
[5]
  Activity: 50.8%
In vitro
  Papp at 100 ug/ml: 15.7 ×10⁻⁶ cm/s
PC-12 [6]
  viability at 1 µM: 62.9%
[7]
  inhibition: Active
[8]
  Activity: < 75.1%
[9]
  Activity: inactive
[10]
  Activity: 435 nm
PC-12 [11]
  viability at 10 µM: 78.3%
Mus musculus
  Activity: 65.1%
[12]
  Activity: Non-Toxic
[13]
  Activity: Active
[14]
  inhibition: 78.3%
[15]
  IC50: 1.3 µM

— ChEMBL document CHEMBL4364279, “Design, synthesis, in-silico and biological evaluation of novel chalcone-O-carbamate derivatives as multifunctional agents for the treatment of Alzheimer's disease” (Eur J Med Chem, 2019)
